Assay results pooled from the literature.
Lines come from different studies, so protocols differ.
Target: Mitogen-activated protein kinase kinase kinase kinase 5 (MAP4K5, Homo sapiens, UniProt Q9Y4K4)

Structure (SMILES) | test | setting | remaining binding [%]
C=CC(=O)N1CCC(C(=O)NCC(=O)N2CCN(c3nc(-c4cnc(N)nc4C(F)F)nc(N4CCOCC4)n3)CC2)CC1 | binding, competition with immobilised ligand | 1 µM | 95
CNC(=O)c1ccc(Nc2ncc(C(F)(F)F)c(NCc3nccnc3N(C)S(C)(=O)=O)n2)cc1 | cell-free assay, competition with immobilised ligand | 0.1 µM | 100
FC(F)(F)Oc1cccc(-c2cnc3ccc(-c4ccncc4)nn23)c1 | cell-free assay, competition with immobilised ligand | 5 µM | 77
CN(C)c1nccc(-c2cnn3ncccc23)n1 | binding | 1 µM | 88
O=C(c1ccc(Nc2nccc(-c3cc4ccccc4s3)n2)cc1)N1CCC(N2CCCC2)CC1 | binding, competition with immobilised ligand | 1 µM | 100
Nc1ncc2c(n1)-c1c([nH]c3ccc(C#CC4CC4)cc13)CCCC2 | binding, competition with immobilised ligand | 1 µM | 82
COc1ccc2c(O[C@@H]3C[C@H]4C(=O)N[C@]5(C(=O)O)CC5/C=C\CCCCC[C@H](NC(=O)OC5CCCC5)C(=O)N4C3)cc(-c3csc(NC(=O)C(C)C)n3)nc2c1C (stereo partly drawn) | cell-free assay, competition with immobilised ligand | 1 µM | 100
c1cnn2ncc(-c3ccnc(N4CCC45COC5)n3)c2c1 | binding | 1 µM | 94
O=C(NCCCN1CCOCC1)c1ccc(Nc2nccc(-c3cc4ccccc4s3)n2)cc1 | binding, competition with immobilised ligand | 1 µM | 82
O=C(O)[C@@H]1[C@@H](Cn2nnc3ccccc3c2=O)CC[C@H]1C(=O)c1ccc(OCCC2CCOCC2)cc1 | cell-free assay, competition with immobilised ligand | 1 µM | 100
O=C(Nc1c[nH]nc1C(=O)NC1CCNCC1)c1cc(F)cc(F)c1 | binding, competition with immobilised ligand | 1 µM | 100
c1cncc(-c2cccc(Nc3nccc(NC4CCCCC4)n3)c2)c1 | binding, competition with immobilised ligand | 10 µM | 91
O=c1nc(-c2ccccn2)sc2ccccc12 | binding, competition with immobilised ligand | 1 µM | 100
N[C@@H]1CCN(c2nccc(-c3cnn4ncccc34)n2)C1 | binding | 1 µM | 100
CNC(=O)[C@@H]1CC[C@@H](n2c(-c3ccc4cnccc4c3)nc3ccc(C(=O)NCc4cccc(C(N)=O)c4)cc32)C1 | binding, competition with immobilised ligand | 1 µM | 100
C[C@@H]1CCN(c2nccc(-c3cnn4ncccc34)n2)C1 | binding | 1 µM | 93
Nc1c(C(=O)NCc2ccc(C(=O)NCCCC3CCCCC3)cc2)cnn1-c1ccccc1 | cell-free assay, competition with immobilised ligand | 0.1 µM | 100
Cc1cnn2ncc(-c3ccnc(N(C)C)n3)c2c1 | binding | 1 µM | 67
Cc1c(NC(=O)c2cc(C(N)=O)nc3cc(F)ccc23)c(C(F)(F)F)nn1Cc1ccc(C#N)cc1 | cell-free assay, competition with immobilised ligand | 1 µM | 74
CC1CCCN1c1nccc(-c2cnn3ncccc23)n1 (stereo not drawn) | binding | 1 µM | 100
COc1cnc(Nc2cccc(S(N)(=O)=O)c2)nc1N1CCN(c2ccccc2)C(=O)C1 | binding, competition with immobilised ligand | 1 µM | 100
